Only some compounds are listed: those with a hit (about 3% of all), similar ones and a draw of the others.
CHRM4 agonist – agonists of human muscarinic M4 receptor (CHRM4); P08173; CHO-K1 hM4/Gqi5, Fluo-8 calcium fluorescence; vehicle 0%, full acetylcholine response 100%; activation, % at 3 µM; actives 0.14% (n = 360,000); AID 624127;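 active means activation above the run mean over all test wells plus 3 SD, cut at about 32% in these data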;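 further: peak over basal fluorescence ratio per well then scaled between controls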
Target sequence (P08173 whole entry, looked up): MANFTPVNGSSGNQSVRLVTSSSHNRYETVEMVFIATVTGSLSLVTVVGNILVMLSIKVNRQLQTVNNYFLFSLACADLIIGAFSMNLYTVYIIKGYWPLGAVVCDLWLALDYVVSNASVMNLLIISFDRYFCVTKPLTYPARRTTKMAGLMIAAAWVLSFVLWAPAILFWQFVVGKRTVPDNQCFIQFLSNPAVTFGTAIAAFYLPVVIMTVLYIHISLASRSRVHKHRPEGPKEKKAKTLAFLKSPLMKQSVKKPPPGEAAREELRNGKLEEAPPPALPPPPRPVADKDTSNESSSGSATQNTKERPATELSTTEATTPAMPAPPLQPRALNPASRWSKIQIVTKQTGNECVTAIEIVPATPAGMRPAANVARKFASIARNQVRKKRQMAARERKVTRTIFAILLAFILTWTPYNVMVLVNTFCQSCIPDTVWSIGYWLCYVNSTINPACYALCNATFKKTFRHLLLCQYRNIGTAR
CHRM4 antagonist – antagonists of human muscarinic M4 receptor (CHRM4); inhibition, % at 3 µM; actives 0.73% (n = 360,000); P08173; CHO-hM4 cells, ACh EC80, Fluo-8 calcium fluorescence; AID 624125;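 active means inhibition above its plate's cutoff, the mean inhibition of sample wells plus 3 SD, cut at about 27% in these data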
TAAR1 ag – human TAAR1 agonism; Q96RJ0; AID 624467; actives 0.99% (n = 360,000); activation, % at 3 µM; CHO RD-HGA16 TAAR1, Fluo-8 calcium fluorescence; vehicle wells 0%, saturating PEA agonist 100%;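 active means activation above the mean activation of all test compounds in the run plus 3 SD, cut at about 38% in these data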
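Benchmarks: low control DMSO, high control PEA (EC100); System: CHO RD-HGA16 cells carrying human TAAR1 plus Gα16; Detection: Fluo-8 fluorescence, 5 s baseline then 140 s kinetic read; Schedule: 17-24 h plating, Fluo-8 75 min 37 °C, 30 min RT; Read-out basis: % activation from peak over basal fluorescence ratio, DMSO-to-PEA scaled.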
M4 PAM – potentiates acetylcholine response at human M4 receptor; activation, % at 3 µM; CHO-K1 hM4/Gqi5, Fluo-8 calcium fluorescence, ACh EC20; 0% = ACh EC20, 100% = maximal ACh; AID 624126; actives 0.4% (n = 360,000); P08173;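 active means activation above its plate's cutoff, the mean activation of sample wells plus 3 SD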
TAAR1 antagonist – human TAAR1 antagonism | AID 624466 | CHO RD-HGA16 TAAR1, Fluo-8 calcium fluorescence, antagonist | inhibition, % at 3 µM | actives 1.5% (n = 360,000);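 active means inhibition above a per-plate cutoff, the mean inhibition of test compounds on that plate plus 3 SD, cut at about 49% in these data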
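Test system: hTAAR1-expressing CHO RD-HGA16 cells, Gα16-coupled; Probe or stimulus: EC80 β-phenethylamine stimulus; Compound dosing: single nominal final test compound concentration of 3 µM; Timing: 140 s kinetic read after compound, 140 s after agonist; Signal: Fluo-8 calcium-sensitive fluorescence; Measure: % inhibition of agonist calcium response; Controls: DMSO and EC80 PEA controls.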
Large screens that a line does not name were inactive; ! = not confirmed by another sample.

O=C(CN1CCN(c2cnn(-c3ccccc3)c(=O)c2Cl)CC1)NC1CCS(=O)(=O)C1 (configuration not stated)	none
O=C(NCc1ccccc1)C(c1cccs1)N(Cc1cccs1)C(=O)c1cnccn1 (configuration not stated)	TAAR1 antagonist 50
Cc1ccc(Cl)cc1N(C(=O)c1csnn1)C(C(=O)NC1CCCC1)c1ccco1 (configuration not stated)	none
O=C1/C(=C\c2c(NCCOCCO)nc3ccccn3c2=O)SC(=S)N1Cc1ccco1	TAAR1 ag 41, TAAR1 antagonist 62
CCOCCc1nnc(NC(=O)Cc2c(F)cccc2Cl)s1	M4 PAM 19.2
CN(C)CC#CCC(O)(c1ccccc1)c1ccccc1	none
C(=N\Nc1nn[nH]n1)/c1ccccc1	none
CC1=C(c2ccccc2)C(=O)C(C)(C)CC1=O	none (no result: CHRM4 agonist, CHRM4 antagonist, M4 PAM)
O=C1CSC(c2ccccc2F)N1c1ccccc1F (configuration not stated)	none
COc1cccc(C2SCC(=O)N2c2ccc(Br)cc2)c1OC (configuration not stated)	CHRM4 antagonist 66
CC(C)C[C@@H]1O[C@H](CCc2ccccc2)CC2=C1C(=O)OC(C)(C)O2	none
CC1CCCN(S(=O)(=O)c2cc(C(=O)NCCc3ccc(S(N)(=O)=O)cc3)ccc2Cl)C1 (configuration not stated)	TAAR1 antagonist 49.6
CC(C)c1ccc(NC(=O)CSc2nc(=O)[nH]c3c2CCCC3)cc1	M4 PAM 28.1
CCN1C(=O)c2cccc3c(N)ccc(c23)C1=O	CHRM4 agonist 316.9, CHRM4 antagonist 44.2, TAAR1 ag 136.3
O=C(NCc1ccccc1)[C@H]1CCCN1C(=O)[C@H]1CCCN1C(=O)N1CCCCC1	none (no result: CHRM4 agonist, CHRM4 antagonist, M4 PAM)
O=C(Nc1ccc(F)c(Cl)c1)c1cc(C2CCCN(S(=O)(=O)c3ccccc3)C2)on1 (configuration not stated)	none
O=C(Nc1ccc(Cl)c(C(F)(F)F)c1)c1ccncc1	none
NC(N)=N/N=C/c1ccc(Cl)c(Cl)c1	TAAR1 ag 39
CCN(CC)CCOC(=O)C1(c2ccc([N+](=O)[O-])cc2)CCCC1	CHRM4 antagonist 49.0
CC1=C(C(=O)N2CCCCCC2)CC(CC(=O)NC(c2ccccc2)c2ccccc2)C(=O)N1CCC1=CCCCC1 (configuration not stated)	none
CN[C@H]1CC[C@@H](c2ccc(Cl)c(Cl)c2)c2ccccc21	TAAR1 ag 52, TAAR1 antagonist 51!
CC(C)Oc1cccc(-c2cc(C(=O)N3CCN(S(C)(=O)=O)CC3)c3ccccc3n2)c1	none
COC(=O)c1cccc(Nc2cc(C)n(-c3cccc(C(=O)OC)c3)c(=O)c2)c1	none (no result: CHRM4 agonist, CHRM4 antagonist, M4 PAM)
Cc1[nH]c2ccccc2c1CC(=O)Nc1ccc(N(C)c2cccnc2)c(-c2ccc(F)c(F)c2)c1	none (no result: CHRM4 agonist, CHRM4 antagonist, M4 PAM)
CCC1C(=O)N=C(SCC(=O)Nc2cccc3ccccc23)NC1=O (configuration not stated)	M4 PAM 28.1
CN(C(=O)COC(=O)c1cccc(S(=O)(=O)N2CCCCCC2)c1)c1ccccc1	none
CCc1c(O)nc(SCC(=O)Nc2ccc(Cl)cc2)n(-c2ccccc2)c1=O	M4 PAM 17
CN(C)CC#CCOC(c1ccccc1)c1ccccc1	CHRM4 antagonist 27
Clc1ccc(SCCOCCN2CCc3ccccc3C2)cc1	TAAR1 ag 38.0
COc1ccc(NC(=O)C2CCCNC2)cc1OCC(C)C (configuration not stated)	none
CN1CCN(Cc2c(O)ccc3occ(C(=O)c4ccccc4)c23)CC1	none
CC(CNC(=O)[C@@H](Cc1ccccc1)NC(=O)[C@H]1O[C@@H](n2ccc(=O)[nH]c2=O)[C@H](O)[C@@H]1O)c1ccccc1 (some centres not stated)	none (no result: CHRM4 agonist, CHRM4 antagonist, M4 PAM)
COC(=O)c1c(-c2ccc(S(C)(=O)=O)cc2)sc2cc(OC)ccc12	none
O=C(O)c1cnn(-c2nc(-c3cccc(F)c3)cs2)c1C(F)(F)F	none
CC(C)C(=O)Nc1cc(=O)[nH]c2ncnn12	M4 PAM 19
CC(C)=C[C@H]1C[C@H](C)[C@H]2CC[C@H](C)c3c(O)c(O[C@H]4OC[C@H](O)[C@@H](O)[C@@H]4O)c(C)c1c32	none
CC(=O)OC[C@@H]1CN(Cc2ccccc2)C[C@H](n2cnc3c(N4CCOCC4)ncnc32)O1	none
O=C(Nc1ccccc1)c1ccc(-c2ccccc2)s1	TAAR1 ag 37.6
O=C(CN1C(=O)COc2ccccc21)NCc1ccc(C(=O)O)cc1	CHRM4 antagonist 28
COc1ccc(-c2cnc3c(NC(C)=O)cc(-c4ccccc4OC)cn23)cc1OC	TAAR1 antagonist 52
COc1ccc(-n2nc([N+](=O)[O-])c(=NC3CCN(Cc4ccccc4)CC3)n2O)cc1	CHRM4 antagonist 28
COc1ccc(NC(=O)OC[C@@H]2CSCCS(=O)(=O)N2)cc1	none (no result: CHRM4 agonist, CHRM4 antagonist, M4 PAM)
Cc1[nH]c2ccccc2c1/C=N/NC(=O)c1cc(-c2ccccc2)n[nH]1	TAAR1 antagonist 61
CSC1=Nc2ccccc2N=C(N2CCCC2)C1	none (no result: CHRM4 agonist, CHRM4 antagonist, M4 PAM)
CC1(c2nc3ccccc3[nH]2)CCC2=Nc3ccccc3CN21 (configuration not stated)	none
COC(=O)[C@]12C[C@H](CC(=O)N3CCN(C(=O)C4CC4)CC3)C(=O)N(CCC3=CCCCC3)C1=C[C@H](COCc1ccccc1)O[C@@H]2C	none (no result: CHRM4 agonist, CHRM4 antagonist, M4 PAM)
Nc1[nH]c(C(=O)c2ccccc2)c(-c2cccc3ccccc23)c1C(=O)c1ccc(Br)cc1	none (no result: CHRM4 agonist, CHRM4 antagonist, M4 PAM)
CC1(C)CC(NC(=O)c2ccc(-c3ccc([N+](=O)[O-])cc3)o2)CC(C)(C)N1	M4 PAM 20
COc1ccccc1C1C2C(=O)N(c3ccccc3)C(=O)C2ON1c1ccccc1 (configuration not stated)	TAAR1 antagonist 50
CCC/C=C/c1ccc(CN2C(C(C)C)C(=O)N(Cc3cn(CCC4OCCO4)nn3)CCS2(=O)=O)cc1 (configuration not stated)	none
CCOC(=O)[C@]12CCC=C1N(Cc1ccco1)C(=O)[C@H](CC(=O)NCCCCc1ccccc1)C2	none
COC(=O)[C@]12C[C@H](CC(=O)NCCCN3CCCC3=O)C(=O)N(Cc3ccccc3)C1=C[C@H](C(C)C)O[C@@H]2C1CC1	none (no result: CHRM4 agonist, CHRM4 antagonist, M4 PAM)
COC(=O)[C@]12C[C@H](CC(=O)NCC3CCCCC3)C(=O)N(CCc3ccc(OC)c(OC)c3)C1=C[C@H](C(C)(C)C)O[C@@H]2C	none (no result: CHRM4 agonist, CHRM4 antagonist, M4 PAM)
Cc1nn(Cc2c(Cl)cccc2Cl)c(C)c1N	none
CC(N)=Nc1ccc([N+](=O)[O-])cc1	none
CCC/C(=C1/c2ccccc2C(=O)N1c1ccccc1)c1c(C)noc1C	none (no result: CHRM4 agonist, CHRM4 antagonist, M4 PAM)
C[C@H](NC(=O)c1ccccc1Cl)C(=O)Nc1ccccc1F	CHRM4 antagonist 75
Cc1sc2ncnc(N3CCC(C(=O)N(C)CC(=O)Nc4ccc(Cl)c(C(F)(F)F)c4)CC3)c2c1C	none
O=C(COC(=O)/C=C/c1ccc(Cl)cc1Cl)NCCC1=CCCCC1	CHRM4 antagonist 28
COc1ccc(NS(=O)(=O)c2cccc(C(=O)N/N=C/c3cn(-c4ccccc4)nc3-c3ccccc3)c2)cc1	CHRM4 antagonist 51
Cc1cc(C)n2nc(SCc3nnc(SCCCCl)o3)nc2n1	CHRM4 antagonist 32

Screens deposited in PubChem by The Scripps Research Institute Molecular Screening Center.
